Converted amounts (≈) assume the structure as drawn. The source made the active and inactive calls. The calls are words filed in the database; no cut-off is given here.
Assays:
[1] = Prodrug activation of compound assessed as sulphur dioxide formation at 100 uM after 30 mins in phosphate buffer at pH 7.4 by pararosaniline-based colorimetric assay in presence of cysteine; conditions: pH 7.4, 0.5 h
In short: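 Sulfite detection: 900 μL p-rosaniline dye plus 50 μL saturated HgCl2 plus 50 μL sample, kept in the dark 15 min until violet colour developed, then absorbance read.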

[2] = tested on: Mycobacterium tuberculosis; assay: Antimycobacterial activity against Mycobacterium tuberculosis H37Rv by ten-fold serial dilution method; assay type: functional
In short: (§1)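 Agar dilution: ten-fold serial dilutions incorporated into Middlebrook 7H11 agar with OADC. Inoculum from fresh 7H11 slants, adjusted to 1 mg mL−1 wet weight in 0.05% Tween 80 saline, diluted 10−2 (approx. 10^7 cfu mL−1); 5 μL spotted per tube. 37 °C, read at 28 days. MIC = lowest concentration giving complete growth inhibition.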

[3] = Prodrug activation of compound assessed as sulphur dioxide formation at 100 uM after 4 hrs in phosphate buffer at pH 7.4 by pararosaniline-based colorimetric assay in presence of cysteine; conditions: pH 7.4, 4 h
[4] = tested on: Mycobacterium tuberculosis; assay: Antimycobacterial activity against Mycobacterium tuberculosis H37Rv assessed as growth inhibition at 100 ug/ml by ten-fold serial dilution method; assay type: functional, organism-based; in short: as §1
[5] = tested on: Mycobacterium tuberculosis; assay: Antimycobacterial activity against Mycobacterium tuberculosis H37Rv assessed as growth inhibition at 2 ug/ml by ten-fold serial dilution method in presence of cysteine; assay type: functional, organism-based
In short: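 Test material was a cysteine mixture in pH 7.4 buffer, taken about 2 h after mixing and tested at 2 μg mL−1. Run on 7H11-OADC agar against H37Rv: inoculum approx. 10^7 cfu mL−1, 5 μL spotted, 37 °C, read at 28 days for complete growth inhibition.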

[6] = tested on: HEK293; assay: Cytotoxicity against human HEK293 cells after 72 hrs by XTT assay; assay type: cell-based; conditions: HEK293, 72 h
[7] = Selectivity index, ratio of IC50 for HEK293 cells to MIC for Mycobacterium tuberculosis H37Rv; assay type: functional

Row | Structure (SMILES) | Drug degradation [1] [µM] | MIC [2] [µM] | MIC99 [2] [µg/mL] | Drug degradation [3] | growth inhibition (GI) [4] | growth inhibition (GI) [5] | IC50 [6] [µM] | Selectivity Index [7]
1 | O=[N+]([O-])c1ccc(S(=O)(=O)N2CCCCC2)c([N+](=O)[O-])c1 | 91 | 2.5 (≈ 0.788 µg/mL) | 0.78 (≈ 2.47 µM) | – | – | – | – | –
2 | O=[N+]([O-])c1ccc(S(=O)(=O)NCc2ccccc2)cc1 | 0 | > 100 | > 50 | Not Active | – | – | – | –
3 | COC(=O)C1CCCN1S(=O)(=O)c1ccc([N+](=O)[O-])cc1[N+](=O)[O-] (stereo unspecified) | 83 | 35 (≈ 12.6 µg/mL) | 12.5 (≈ 34.8 µM) | – | – | – | – | –
4 | CNCc1ccccc1 [N-BENZYLMETHYLAMINE] | – | > 250 | > 100 | – | inactive | – | – | –
5 | CN1CCN(S(=O)(=O)c2ccc([N+](=O)[O-])cc2[N+](=O)[O-])CC1 | 88 | 38 (≈ 12.6 µg/mL) | 12.5 (≈ 37.8 µM) | – | – | – | – | –
6 | O=[N+]([O-])c1ccc(S(=O)(=O)N2CCOCC2)c([N+](=O)[O-])c1 | 96 | 19.6 (≈ 6.22 µg/mL) | 6.25 (≈ 19.7 µM) | – | – | – | – | –
7 | COC(=O)C(C)NS(=O)(=O)c1ccc([N+](=O)[O-])cc1[N+](=O)[O-] (stereo unspecified) | 93 | 18.7 (≈ 6.23 µg/mL) | 6.25 (≈ 18.8 µM) | – | – | – | – | –
8 | O=[N+]([O-])c1ccc(S(=O)(=O)Nc2cccc(F)c2)c([N+](=O)[O-])c1 | 24 | 73 (≈ 24.9 µg/mL) | 25 (≈ 73.3 µM) | – | – | – | – | –
9 | O=[N+]([O-])c1ccc(Cl)c([N+](=O)[O-])c1 [DINITROCHLOROBENZENE] | 0 | 30.8 (≈ 6.24 µg/mL) | 6.25 (≈ 30.9 µM) | – | – | – | – | –
10 | NNC(=O)c1ccncc1 [ISONIAZID] | – | 0.37 (≈ 0.0507 µg/mL) | 0.05 (≈ 0.365 µM) | – | – | – | – | –
11 | O=[N+]([O-])c1ccc(S(=O)(=O)NCc2ccccc2)c([N+](=O)[O-])c1 | 100 | 0.15 (≈ 0.0506 µg/mL) | 0.05 (≈ 0.148 µM) | – | – | inactive | 7 | 47
12 | O=[N+]([O-])c1ccccc1S(=O)(=O)NCc1ccccc1 | 0 | > 100 | > 50 | Not Active | – | – | – | –
13 | O=S([O-])[O-].[Na+].[Na+] | – | – | – | – | inactive | – | – | –
14 | CN(Cc1ccccc1)S(=O)(=O)c1ccc([N+](=O)[O-])cc1[N+](=O)[O-] | 100 | 1.1 (≈ 0.386 µg/mL) | 0.4 (≈ 1.14 µM) | – | – | – | – | –
15 | NCc1ccccc1 [BENZYLAMINE] | – | > 250 | > 100 | – | – | – | – | –
16 | CCCN(Cc1ccccc1)S(=O)(=O)c1ccc([N+](=O)[O-])cc1[N+](=O)[O-] | 88 | 8.25 (≈ 3.13 µg/mL) | 3.13 (≈ 8.25 µM) | – | – | – | – | –
17 | O=S(=O)(NCc1ccccc1)c1ccccc1 | 0 | > 100 | > 50 | Not Active | – | – | – | –
18 | COc1ccc(NS(=O)(=O)c2ccc([N+](=O)[O-])cc2[N+](=O)[O-])cc1 | 79.5 | 4.4 (≈ 1.55 µg/mL) | 1.56 (≈ 4.42 µM) | – | – | – | – | –
19 | O=[N+]([O-])c1ccc(S(=O)(=O)Nc2ccccc2)c([N+](=O)[O-])c1 | 55 | 9.7 (≈ 3.14 µg/mL) | 3.13 (≈ 9.68 µM) | – | – | – | – | –
20 | CS(=O)(=O)NCc1ccccc1 | 0 | > 100 | > 50 | Not Active | – | – | – | –
21 | O=[N+]([O-])c1ccc(NCc2ccccc2)c([N+](=O)[O-])c1 | 0 | > 250 | > 100 | – | – | – | – | –
